Activity calls are given as the source filed them. The rule behind the calls is not given here.
Assays:
[1] = Protection index, ratio of TD50 for neurotoxicity in ip dosed albino Carworth Farms No.1 mouse to ED50 for anticonvulsant activity in ip dosed albino Carworth Farms No.1 mouse assessed as protection against maximal electroshock-induced seizures; assay type: toxicity, organism-based; settings: in vivo, read-out: Ratio TD50/ED50
Method in brief: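 Graded i.p. doses in 0.5% methylcellulose were given to albino Carworth Farms No.1 mice. ED50 was determined in MES, scPTZ or 6-Hz (32 mA) tests, and TD50 by rotarod. PI was calculated as TD50/ED50.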

Mus musculus [2] = assay: Anticonvulsant activity in ip dosed albino Carworth Farms No.1 mouse assessed as protection against 6-Hz electroshock-induced seizures after 0.25 hrs; assay type: functional; settings: Carworth Farms No.1, ip
Method in brief: (§1)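 Quantitative i.p. evaluation in Carworth Farms No.1 albino mice, with graded doses in 0.5% methylcellulose. MES, scPTZ or 6-Hz (32 mA) seizure tests were run at 0.25 h.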

Mus musculus [3] = assay: Anticonvulsant activity in ip dosed albino Carworth Farms No.1 mouse assessed as protection against subcutaneous dosed pentetrazol-induced seizures after 0.25 hrs; assay type: functional; settings: Carworth Farms No.1, 0.25 h; method in brief: as §1
Mus musculus [4] = assay: Anticonvulsant activity in ip dosed albino Carworth Farms No.1 mouse assessed as protection against maximal electroshock-induced seizures after 0.25 hrs; assay type: functional; settings: Carworth Farms No.1, ip; method in brief: as §1
Rattus norvegicus [5] = assay: Neurotoxicity in Sprague-Dawley rat at 30 mg/kg, po after 4 hrs; assay type: toxicity, organism-based; settings: in vivo
Method in brief: (§2)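 Sprague-Dawley rats were given 30 mg/kg orally in 0.5% methylcellulose. Neurotoxicity was checked at 0.25, 0.5, 1.0, 2.0 and 4 h after dosing. Results are given as number of rats showing neurotoxicity/number tested.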

Rattus norvegicus [6] = assay: Neurotoxicity in Sprague-Dawley rat at 30 mg/kg, po after 0.25 hrs; assay type: toxicity, organism-based; settings: in vivo; method in brief: as §2
Rattus norvegicus [7] = assay: Anticonvulsant activity in Sprague-Dawley rat assessed as protection against maximal electroshock-induced seizures at 30 mg/kg, po after 1 hr; assay type: functional, organism-based
Method in brief: (§3)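 Sprague-Dawley rats were given 30 mg/kg p.o. in 0.5% methylcellulose. Maximal electroshock was applied at 0.25, 0.5, 1.0, 2.0 and 4 h after dosing. Results are reported as number of rats protected / number tested.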

Rattus norvegicus [8] = assay: Anticonvulsant activity in Sprague-Dawley rat assessed as protection against maximal electroshock-induced seizures at 30 mg/kg, po after 0.25 hrs; assay type: functional, organism-based; method in brief: as §3
Mus musculus [9] = assay: Anticonvulsant activity in albino Carworth Farms No.1 mouse assessed as protection against 6-Hz electroshock-induced seizures at 100 mg/kg, ip after 4 hrs; assay type: functional, organism-based
Method in brief: (§4)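 Carworth Farms No.1 albino mice were dosed i.p. at 100 mg/kg (0.5% methylcellulose solution or suspension). 6-Hz seizures were induced at 32 mA at 0.25, 0.5, 1.0, 2.0 and 4 h after injection. Results are given as animals protected / animals tested.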

[10] = Hepatotoxicity against human HepG2 cells assessed as cell viability at 25 uM after 24 hrs by MTT assay relative to control; assay type: toxicity, cell-based; settings: read-out: Activity
Method in brief: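 HepG2 cells (EMEM, 10% FBS, 37 °C, 5% CO₂) were seeded at 1 × 10⁴ per well and cultured overnight. They were then exposed to increasing compound concentrations for 24 h. MTT reagent was added for 3 h and formazan crystals dissolved before reading. Data are mean ± SD of at least three independent experiments, relative to untreated control.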

[11] = Hepatotoxicity against human HepG2 cells assessed as cell viability at 50 uM after 24 hrs by MTT assay relative to control
[12] = Hepatotoxicity against human HepG2 cells assessed as cell viability at 100 uM after 24 hrs by MTT assay relative to control
[13] = Protection index, ratio of TD50 for neurotoxicity in ip dosed albino Carworth Farms No.1 mouse to ED50 for anticonvulsant activity in ip dosed albino Carworth Farms No.1 mouse assessed as protection against subcutaneous dosed pentetrazol-induced seizures; assay type: toxicity, organism-based; settings: in vivo, intraperitoneal, read-out: Ratio TD50/ED50
Method in brief: (§5)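 Graded i.p. doses in 0.5% methylcellulose were given to albino Carworth Farms No.1 mice. ED50 was determined in MES, scPTZ or 6-Hz (32 mA) tests, and TD50 by rotarod. Both were reported with 95% confidence intervals. PI was calculated as TD50/ED50.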

[14] = Protection index, ratio of TD50 for neurotoxicity in ip dosed albino Carworth Farms No.1 mouse to ED50 for anticonvulsant activity in ip dosed albino Carworth Farms No.1 mouse assessed as protection against 6-Hz electroshock-induced seizures; assay type: toxicity, organism-based; settings: in vivo, read-out: Ratio TD50/ED50; method in brief: as §5
[15] = Protection index, ratio of TD50 for neurotoxicity in po dosed Sprague-Dawley rat to ED50 for anticonvulsant activity in po dosed Sprague-Dawley rat assessed as maximal electroshock-induced seizures; assay type: toxicity, organism-based; settings: in vivo
[16] = Neurotoxicity in po dosed Sprague-Dawley rat after 1 hr by rotarod test; assay type: toxicity, organism-based; settings: in vivo
Rattus norvegicus [17] = assay: Anticonvulsant activity in po dosed Sprague-Dawley rat assessed as protection against subcutaneous dosed pentetrazol-induced seizures after 1 hr; assay type: functional
Method in brief: (§6)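 Sprague-Dawley rats received graded oral doses suspended or dissolved in 0.5% methylcellulose. Challenge was maximal electroshock or subcutaneous pentetrazol at the stated time after dosing.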

Rattus norvegicus [18] = assay: Anticonvulsant activity in po dosed Sprague-Dawley rat assessed as protection against maximal electroshock-induced seizures after 1 hr; assay type: functional; method in brief: as §6
in vitro = settings: human, HepG2 cells
Mus musculus [19] = assay: Anticonvulsant activity in albino Carworth Farms No.1 mouse assessed as protection against 6-Hz electroshock-induced seizures at 100 mg/kg, ip after 0.25 hrs; assay type: functional, organism-based; method in brief: as §4
[20] = Neurotoxicity in po dosed Sprague-Dawley rat after 0.5 hrs by rotarod test; assay type: toxicity, organism-based; settings: in vivo
Rattus norvegicus [21] = assay: Anticonvulsant activity in po dosed Sprague-Dawley rat assessed as protection against subcutaneous dosed pentetrazol-induced seizures after 0.5 hrs; assay type: functional; method in brief: as §6
Rattus norvegicus [22] = assay: Anticonvulsant activity in po dosed Sprague-Dawley rat assessed as protection against maximal electroshock-induced seizures after 0.5 hrs; assay type: functional; method in brief: as §6
Mus musculus [23] = assay: Anticonvulsant activity in albino Carworth Farms No.1 mouse assessed as protection against 6-Hz electroshock-induced seizures at 100 mg/kg, ip after 0.5 hrs; assay type: functional, organism-based; method in brief: as §4
[24] = Protection index, ratio of TD50 for neurotoxicity in po dosed Sprague-Dawley rat to ED50 for anticonvulsant activity in po dosed Sprague-Dawley rat assessed as subcutaneous dosed pentetrazol-induced seizures; assay type: toxicity, organism-based; settings: in vivo

Row | SMILES | selectivity ratio [1] | ED50 (Mus musculus [2]) | ED50 (Mus musculus [3]) | ED50 (Mus musculus [4]) | Activity (Rattus norvegicus [5]) | Activity (Rattus norvegicus [6]) | Activity (Rattus norvegicus [7]) | Activity (Rattus norvegicus [8]) | Activity (Mus musculus [9]) | viability at 24 h, 25 µM [10] | viability at 24 h, 50 µM [11] | viability at 24 h, 100 µM [12] | selectivity ratio [13] | selectivity ratio [14] | selectivity ratio [15] | viability at 24 h, 10 µM (in vitro) | Activity (Mus musculus [19]) | TD50 at 0.5 h [20] | ED50 (Rattus norvegicus [21]) | ED50 (Rattus norvegicus [22]) | also measured
1 | CC(CO)NC(=O)/C=C/c1ccccc1 (racemic) | 2.6 | 60.9 mg/kg | 110 mg/kg | 86.6 mg/kg | Non-toxic | Non-toxic | inactive | inactive | inactive | 96.6% | 95% | 92.2% | 2 | 3.7 | > 8.1 | 98% | – | – | – | – | TD50 at 1 h [16]: > 250 mg/kg; ED50 (Rattus norvegicus [17]): > 250 mg/kg; ED50 (Rattus norvegicus [18]): 31 mg/kg
2 | CCC(O)CNC(=O)/C=C/c1ccccc1 (racemic) | – | – | – | – | Non-toxic | Non-toxic | inactive | Active | inactive | 91.2% | 89.4% | 85.9% | – | – | > 12.1 | 98% | Active | > 500 mg/kg | > 250 mg/kg | 41.5 mg/kg | –
3 | O=C(/C=C/c1ccccc1)N1CCC(O)CC1 | – | – | – | – | Non-toxic | Non-toxic | inactive | inactive | – | – | – | – | – | – | – | – | – | – | – | – | –
4 | CC(O)CNC(=O)/C=C/c1ccccc1 (racemic) | 2.9 | – | 77.1 mg/kg | 47.1 mg/kg | Non-toxic | Non-toxic | inactive | inactive | inactive | 92.5% | 92.6% | 91.9% | 1.8 | – | > 11 | 99% | Active | > 500 mg/kg | 46.2 mg/kg | 22.8 mg/kg | Activity (Mus musculus [23]): Active; selectivity ratio [24]: > 10.8
5 | CC(C)C(CO)NC(=O)/C=C/c1ccccc1 (racemic) | – | 106 mg/kg | – | – | Non-toxic | Non-toxic | inactive | inactive | inactive | 95.7% | 89.1% | 82.2% | – | 1.8 | – | 98% | Active | – | – | – | Activity (Mus musculus [23]): Active
